SENP8 block-1 = blocks the human protease SENP8 | purified SENP8, Z-RLRGG-aminoluciferin cleavage, luminescence | inhibition, % at 10 µM | hit rate 1.2% among 330,000 | AID 2540; in the data active means inhibition above about 50%
Target sequence (Q96LD8 whole entry, looked up): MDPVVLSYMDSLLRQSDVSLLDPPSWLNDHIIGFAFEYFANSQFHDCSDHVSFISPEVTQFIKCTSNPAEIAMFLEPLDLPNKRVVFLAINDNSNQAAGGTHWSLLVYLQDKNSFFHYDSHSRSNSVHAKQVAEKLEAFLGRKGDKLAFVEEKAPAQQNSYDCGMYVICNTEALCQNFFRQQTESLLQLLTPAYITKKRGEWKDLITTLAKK
SENP6 block = SENP6 protease inhibition | Recombinant SENP6 catalytic domain, aminoluciferin luminescence | Q9GZR1 | inhibition, % at 10 µM | AID 2599 | hit rate 1.8% among 330,000;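 active means inhibition above about 50% at the single tested dose, limit read from the data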;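 further: plate controls were DMSO wells with enzyme for no effect and DMSO wells lacking enzyme for full effect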
SENP8 block-2 = blocks human SENP8 cleavage of Nedd8 substrate; Q96LD8; recombinant SENP8, Nedd8 substrate fluorescence; inhibition, % at 20 µM; hit rate 0.64% among 360,000; in the data active means inhibition mostly above about 40%, no sharp cut-off; inactive means mostly below about 27%
Apaf1 inhib = human Apaf-1 inhibition | O14727 | hit rate 0.71% among 330,000 | AID 489030 | inhibition, % at 20 µM | reconstituted apoptosome caspase-3 activity, DEVD-Rh110 fluorescence; active means inhibition of at least 40% at 20 µM;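 further: plate controls were DMSO wells for no effect and DEVD-CHO caspase inhibitor wells for full effect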
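System – cell-free apoptosome with Apaf-1, procaspase-3 and caspase-9 · Buffer or medium – pH 7.5 Hepes buffer with CHAPS, BSA, DTT · Also added – cytochrome c with DEVD-Rh110 · Times – 30 min compound preincubation, 50 min activation, room temperature · Technique – Rh110 fluorescence intensity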
SENP1 inh = inhibitors of human SENP1 SUMO protease catalytic domain | Q9P0U3 | AID 624204 | hit rate 0.21% among 360,000 | inhibition, % at 10 µM | recombinant SENP1 catalytic domain, CyPet-SUMO1-YPet FRET cleavage;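 active means inhibition at least 30% at 10 µM, raw YFP signal under a set limit, fluorescence ratio 0.5 to 1.5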;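 further: 0% = enzyme with DMSO and 100% = no enzyme wells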
Target sequence (Q9P0U3 419-644 limits assumed): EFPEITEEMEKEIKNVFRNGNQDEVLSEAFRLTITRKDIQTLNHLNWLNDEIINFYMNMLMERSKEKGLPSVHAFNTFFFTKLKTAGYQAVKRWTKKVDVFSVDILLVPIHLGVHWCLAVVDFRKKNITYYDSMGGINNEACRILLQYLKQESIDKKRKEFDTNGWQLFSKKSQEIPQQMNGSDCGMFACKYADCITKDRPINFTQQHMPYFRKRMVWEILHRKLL
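System: Recombinant human SENP1 catalytic domain, His6-tagged | Incubation: Enzyme reaction for 50 min at room temperature, dark | Medium: Tris pH 8 with BME, BSA, NP40 and catalase | Also added: 25 nM SUMO1 FRET substrate | Compound: 10 µM single point, 0.5% DMSO | Measured by: FRET fluorescence in CFP and YFP emission channels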
SENP7 inh = SENP7 protease inhibition; Q9BQF6; recombinant SENP7, Z-RLRGG-aminoluciferin luminescence, 40 min; inhibition, % at 5 µM; hit rate 1.5% among 330,000;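 active means inhibition above about 50% at the single test dose, limit read from the data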;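 further: plate controls were DMSO with enzyme for no effect and no enzyme buffer wells for full effect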
SENP8 conf = human SENP8 inhibition, confirmed; shares compounds with SENP7 inh; Recombinant SENP8, Z-RLRGG-aminoluciferin luminescence, 60 min; inhibition, % at 12.5 µM; hit rate 40% among 6,200; AID 488912;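 active means mean inhibition across replicates above about 50%, limit read from the data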
SENP6 conf = confirmation of human SENP6 protease inhibitors; recombinant SENP6, Z-RLRGG-aminoluciferin luminescence; hit rate 58% among 6,200; shares compounds with SENP7 inh; inhibition, % at 12.5 µM; AID 488915
SENP7 confirm = confirmation of human SENP7 protease inhibitors | recombinant SENP7, Z-RLRGG-aminoluciferin luminescence, 40 min | hit rate 69% among 6,200 | inhibition, % at 12.5 µM | shares compounds with SENP7 inh
Casp3 SENP sel = selectivity test for SENP inhibitors: human caspase-3 inhibition. shares compounds with SENP7 inh. purified caspase-3, Z-DEVD-aminoluciferin luminescence, 60 min. inhibition, % at 12.5 µM. hit rate 60% among 6,200;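 active means mean inhibition above about 50%, limit read from the data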;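 further: plate controls were enzyme with DMSO for no effect and wells without caspase-3 for full effect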
Target sequence (P42574 28-227 limits assumed): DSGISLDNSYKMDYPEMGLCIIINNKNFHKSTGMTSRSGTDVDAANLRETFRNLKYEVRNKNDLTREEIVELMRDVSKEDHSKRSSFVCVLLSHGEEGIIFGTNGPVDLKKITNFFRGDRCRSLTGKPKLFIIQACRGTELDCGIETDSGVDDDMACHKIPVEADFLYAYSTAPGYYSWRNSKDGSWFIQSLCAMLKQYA
SENP luc ctr = luminescence interference (SENP counter-screen). shares compounds with SENP7 inh. Pre-incubated SENP8/Z-RLRGG-aminoluciferin, luciferase luminescence interference. inhibition, % at 12.5 µM. hit rate 39% among 6,200. AID 488919;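 active means mean inhibition above about 50% when retested at one dose, limit read from the data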;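 further: plate controls were DMSO wells with completed reaction for no effect and substrate without enzyme for full effect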
* marks the source's active call; other numbers are inactive results; · = not tested or not shown. This is a sample that favours compounds with a hit; in the whole collection about 2.9% have one here.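 How the source made its calls, unless noted: active means mean inhibition above about 50% in the one-dose retest (limit read from the data); inactive means the rest.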

SMILES	SENP8 block-1	SENP6 block	SENP8 block-2	Apaf1 inhib	SENP1 inh	SENP7 inh	SENP8 conf	SENP6 conf	SENP7 confirm	Casp3 SENP sel	SENP luc ctr
COc1ccc(NC(=O)c2cccc(OC(F)F)c2)cc1Cl	64*	76*	12	5	1	80*	9	76*	94*	60*	68*
COc1ccc(C(=O)NCCCCCC(=O)N/N=C/c2ccco2)cc1OC	1	-10	12	-2	-2	0	·	·	·	·	·
COc1ccc(C(=O)Nc2ccc3nc(C)sc3c2)cc1OC	42	-7	0	-2	1	73*	57*	57*	87*	80*	71*
Nc1ccc(N=Nc2ccccc2)c2ccccc12	-8	-3	24	19	1	11	·	·	·	·	·
CCN1C[C@@H]2[C@@H]3C(=O)N(C)C(=O)[C@@H]3[C@](C)(C(=O)OC)N2C1=NC	·	·	8	7	0	1	·	·	·	·	·
Cc1ccc(/C=N/Nc2nc3ccccc3s2)o1	90*	97*	-76	21	-24	83*	84*	84*	99*	81*	48
Cc1cccc(C(=O)Nc2scc(-c3ccc(Br)cc3)c2C(=O)O)c1	72*	39	-28	-4	0	7	21	54*	28	24	10
COc1ccc(Cc2c(-c3ccccc3)nc3c(C)cc(Br)cn23)c(C)c1	·	·	-70	·	6	·	·	·	·	·	·
O=C(CNC(=O)c1ccccc1)N/N=C/C=C/c1ccccc1	8	10	4	2	2	1	·	·	·	·	·
Fc1ccc(-c2nc(-c3cnccn3)no2)c(Cl)c1	81*	88*	13	1	0	85*	85*	85*	96*	94*	50
COc1ccc(OCCSc2ccc(S(=O)(=O)N3CCCC3)cn2)cc1	-4	8	5	15	3	-1	·	·	·	·	·
Cc1cccc(C(=O)Nc2sc(C)c(-c3ccccc3)c2C#N)c1	24	60*	-47	17	-25	33	30	40	54*	31	8
OC(c1ccccc1)C(O)C(c1ccccc1)N1CCCCC1 (centres undefined)	·	·	4	·	2	·	·	·	·	·	·
Cc1ccc(N=Nc2cc(C)ccc2N)cc1	98*	99*	35	1	5	100*	99*	100*	103*	97*	96*
COc1ncccc1-c1nnn(-c2ccc(F)cc2)n1	67*	73*	2	-4	2	70*	71*	75*	93*	81*	69*
CC(C)[C@H](NS(=O)(=O)c1ccccc1)C(=O)OCC(=O)NC(=O)c1cccn1C	27	60*	3	-3	-2	11	47	38	68*	61*	9
Cc1ccc(-n2ncc3ccccc3c2=O)cc1Cl	37	45	-18	5	-1	41	·	·	·	·	·
COC(=O)c1nn(-c2ccc(-c3ccccc3)cc2)cc1O	93*	97*	-492	5	-8	97*	92*	98*	102*	95*	88*
Cc1cc(=O)[nH]c(S/C=C/c2ccccc2)n1	77*	64*	2	-15	0	90*	89*	90*	98*	94*	89*
Cc1nc2ccccc2n1/N=C/c1ccc([N+](=O)[O-])s1	33	73*	34	1	4	11	-9	14	1	-3	-4
O=S1(=O)N=C(Nc2nc3c(s2)CCCC3)c2ccccc21	77*	86*	9	4	2	76*	83*	78*	94*	86*	52*
COc1ccc2[nH]c(C(=O)Nc3cccc(C)n3)cc2c1	85*	91*	-482	5	2	86*	92*	92*	100*	92*	58*
Cc1cc2ccccn2c1C(=O)c1cc([N+](=O)[O-])cc([N+](=O)[O-])c1	-6	-3	31	14	-8	5	·	·	·	·	·
COc1ccc(C(=O)Nc2nnc(C(F)(F)F)s2)cc1	16	61*	-32	7	2	19	33	31	64*	64*	27
Cc1ccc(C(O)C(=O)c2ccco2)cc1 (centres undefined)	-8	3	11	2	-2	75*	-25	-18	-12	-12	-8
SMILES	SENP8 block-1	SENP6 block	SENP8 block-2	Apaf1 inhib	SENP1 inh	SENP7 inh	SENP8 conf	SENP6 conf	SENP7 confirm	Casp3 SENP sel	SENP luc ctr
COc1ccc(-n2nnc3c(SC(C(C)=O)C(=O)N(C)C)ncnc32)cc1 (centres undefined)	-10	-4	0	-12	-2	13	·	·	·	·	·
N#C/C(=C(/O)CSc1ccccn1)c1nc2ccccc2s1	6	8	-8	3	-37	-6	·	·	·	·	·
Cc1oc(-c2ccc3c(c2)OCCO3)cc1C(=O)NCC(=O)O	81*	81*	-14	-1	-2	-6	11	93*	98*	81*	91*
Cc1ccccc1OCC(=O)Nc1ccc(N2CCN(C(=O)c3ccco3)CC2)cc1	-7	-4	14	9	1	-9	·	·	·	·	·
O=C(CSCc1cccc(Br)c1)N=Nc1c(O)[nH]c2ccccc12	0	8	14	15	2	6	·	·	·	·	·
O=C(O)c1ccc(N/N=C/c2ccc3c(c2)OCO3)cc1	98*	97*	-244	6	2	100*	99*	100*	103*	98*	98*
CC(=O)c1cccc(NC(=O)c2ccc3c(c2)OCO3)c1	-15	12	17	6	0	17	·	·	·	·	·
Cc1cc2nc(-c3ccc(SCC(=O)Nc4ccc5c(c4)OCCO5)nc3)[nH]c2cc1C	-9	9	-252	-5	-7	31	·	·	·	·	·
O=C(CC1SC(N2CCCCC2)=NC1=O)Nc1cccc(C(=O)N2CCCC(C(F)(F)F)C2)c1 (centres undefined)	·	·	18	·	1	·	·	·	·	·	·
CC(=O)NC(c1ccccc1)c1nc(-c2cnc3ccccc3c2)cs1 (centres undefined)	·	·	-32	·	2	·	·	·	·	·	·
Cc1nc2c3cnn(-c4ccc(C)c(C)c4)c3ncn2n1	38	58*	-482	23	-9	44	41	41	68*	79*	36
